mABHD4 FP: ABHD4 (mouse) inhibition, primary FP screen | purified mABHD4, FP-Rh probe fluorescence polarization | inhibition, % at 8.92 µM | 370,000 compounds, 0.54% hits;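 active means inhibition exceeding the mean over every tested compound plus 3 SD, cut at about 30% in these data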
Target sequence (Q8VD66 whole entry, looked up): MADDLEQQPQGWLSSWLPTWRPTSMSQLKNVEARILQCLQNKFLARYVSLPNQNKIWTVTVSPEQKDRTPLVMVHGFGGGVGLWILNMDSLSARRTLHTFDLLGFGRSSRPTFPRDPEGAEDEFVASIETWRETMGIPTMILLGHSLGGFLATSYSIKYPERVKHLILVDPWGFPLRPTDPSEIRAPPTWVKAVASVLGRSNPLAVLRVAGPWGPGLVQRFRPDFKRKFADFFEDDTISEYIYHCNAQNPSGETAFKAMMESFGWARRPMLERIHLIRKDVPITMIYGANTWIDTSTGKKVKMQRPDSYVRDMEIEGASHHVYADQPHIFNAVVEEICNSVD
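Doses – 8.92 µM, single dose · Material – wild-type mouse ABHD4 protein · Replication – single well per compound (singlicate) · Measure – percent inhibition of probe binding, normalized to plate controls · Schedule – 45 min compound pre-incubation plus 60 min probe step, 25 °C · Detection – fluorescence polarization with parallel and perpendicular emission, 525/598 nm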
SIAE inh: human SIAE inhibition, primary screen. inhibition, % at 9.66 µM. Q9HAT2. SIAE FP-Rh probe binding, fluorescence polarization. 370,000 compounds, 0.69% hits;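 active means inhibition above a cutoff: mean of compounds within the control limits plus 3 SD of those, cut at about 17% in these data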
rCAG RNA binder: r(CAG) repeat RNA binding; inhibition, % at 3 µM; 370,000 compounds, 1.3% hits; TO-PRO-1 dye displacement fluorescence; AID 651821;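 active means inhibition above the plate cutoff, the mean of all test compounds on that plate plus 3 SD, cut at about 35% in these data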;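 further: higher means more dye released from RNA so lower well fluorescence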
PRMT1 FP inh: blocks human protein arginine methyltransferase 1; recombinant PRMT1, activity-based probe fluorescence polarization; inhibition, % at 2.79 µM; 370,000 compounds, 1.3% hits;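 active means inhibition above about 21% made by adding two undisclosed values, limit read from the data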
Target sequence (Q99873 whole entry, looked up): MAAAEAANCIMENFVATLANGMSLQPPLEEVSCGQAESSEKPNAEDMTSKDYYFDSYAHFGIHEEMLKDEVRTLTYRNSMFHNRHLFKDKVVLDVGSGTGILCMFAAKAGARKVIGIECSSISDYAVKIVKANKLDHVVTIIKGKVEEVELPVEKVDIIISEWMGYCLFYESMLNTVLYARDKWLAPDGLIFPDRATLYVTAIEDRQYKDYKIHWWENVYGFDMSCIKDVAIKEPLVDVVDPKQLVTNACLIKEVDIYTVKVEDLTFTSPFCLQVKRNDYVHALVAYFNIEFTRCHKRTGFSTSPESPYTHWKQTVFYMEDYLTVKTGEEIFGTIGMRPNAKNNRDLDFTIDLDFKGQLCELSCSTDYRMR
HTRA1 inhibitor: HTRA1 (human) protease inhibition. Q92743. recombinant HTRA1, FP-rhodamine activity-based probe, fluorescence polarization. inhibition, % at 5.96 µM. 340,000 compounds, 0.5% hits. AID 504803; in the data active means inhibition above about 36%
HTRA1 inh conf: HTRA1 (human) inhibition, confirmation | shares compounds with HTRA1 inhibitor | 1,600 compounds, 66% hits | AID 540248 | inhibition, % at 5.96 µM | recombinant HTRA1, FP-rhodamine activity-based probe, fluorescence polarization;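 active means mean inhibition over three repeats above a set limit taken from the earlier primary screen, cut at about 37% in these data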;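 further: inhibitors block probe binding so polarization drops and inhibition rises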
rCAG bind conf: r(CAG) RNA repeat binding, confirmation; shares compounds with rCAG RNA binder; TO-PRO-1 dye displacement fluorescence; inhibition, % at 3 µM; 4,300 compounds, 70% hits;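 active means inhibition above a per-plate cutoff, the mean inhibition of sample wells plus 3 SD, cut at about 35% in these data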;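 further: loss of TO-PRO-1 fluorescence as compound displaces dye from 1x1 AA loop RNA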
dCAG dye counter: counter-screen for rCAG RNA binders: DNA CAG dye complex inhibitors | inhibition, % at 3 µM | 4,300 compounds, 94% hits | d(CAG) DNA oligo TO-PRO-1 dye displacement, fluorescence | shares compounds with rCAG RNA binder;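 active means inhibition above its plate's cutoff, the mean test-well inhibition plus 3 SD, cut at about 4.8% in these data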;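 further: hits displace the dye from DNA and so lower well fluorescence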
dCAG dye DR: DNA CAG dye complex inhibition, dose response counter-screen; shares compounds with rCAG RNA binder; DNA CAG/GTC duplex TO-PRO-1 dye displacement fluorescence; IC50, µM; 250 compounds, 20% hits; AID 686960; in the data active means IC50 below about 10 µM
PRMT1 inh conf: PRMT1 (human) inhibition, FP confirmation; shares compounds with PRMT1 FP inh; recombinant His-PRMT1, activity-based probe fluorescence polarization; inhibition, % at 2.79 µM; 3,300 compounds, 42% hits;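 active means mean inhibition across replicates above the hit cutoff derived for the earlier primary screen, cut at about 22% in these data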
ABHD4 confirm: confirmation of mouse ABHD4 inhibitors. shares compounds with mABHD4 FP. purified mABHD4, FP-Rh probe fluorescence polarization. inhibition, % at 8.92 µM. 1,800 compounds, 55% hits. AID 720658;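 active means mean inhibition across replicates above the hit cutoff set in the primary screen, cut at about 30% in these data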
Large screens that a line does not name were inactive (follow-up assays come after a bar, where shown). Compounds with a hit are over-represented: about 3.3% of the library has one in this group of screens.

O=C1NC(=Nc2ccccc2Cl)S/C1=C\c1cccc([N+](=O)[O-])c1O	mABHD4 FP 53, rCAG RNA binder 89, HTRA1 inhibitor 55 | HTRA1 inh conf 58 | rCAG bind conf 70 | dCAG dye counter 33 | dCAG dye DR inactive | ABHD4 confirm 60
COC(=O)C1=C(C)N(C)C(=NCc2cccc(C(F)(F)F)c2)NC1c1ccc(F)cc1 (stereo unspecified)	none (no result: HTRA1 inhibitor)
O=[N+]([O-])c1ccc2c([N+](=O)[O-])ccc3c2c1CC3	mABHD4 FP 40, HTRA1 inhibitor 54 | HTRA1 inh conf 38 | ABHD4 confirm 90
CCCCCCCCCCCCCCCC[n+]1ccccc1	mABHD4 FP 54, HTRA1 inhibitor 70 | HTRA1 inh conf 77 | ABHD4 confirm 50
COc1ccc(OC)c(NC(=O)CSc2nncc3ccc(OC)c(OC)c23)c1	mABHD4 FP 43, PRMT1 FP inh 55, HTRA1 inhibitor 44 | HTRA1 inh conf inactive | PRMT1 inh conf inactive | ABHD4 confirm 32
CCc1ccc([C@@H]2CC=C(C(=O)O)[C@H](c3ccc(Br)cc3)N2S(=O)(=O)c2ccc(C)cc2)cc1	none
COc1ccc(S(=O)(=O)NCc2ccc3c(c2)cc(C)n3C)cc1	mABHD4 FP 47, SIAE inh 18, HTRA1 inhibitor 40 | HTRA1 inh conf inactive | ABHD4 confirm inactive
Cc1ccc(Nc2nc(N)c([N+](=O)[O-])c(NCc3ccccc3)n2)cc1	none (no result: HTRA1 inhibitor)
N#CC1=C2N=C(N)c3c(sc4c3CCCCC4)N2C2=C(C(=O)CCC2)C1c1ccccc1 (stereo unspecified)	mABHD4 FP 32, HTRA1 inhibitor 40 | HTRA1 inh conf inactive | ABHD4 confirm inactive
CCN(CC(=O)NCc1cccs1)C(=O)c1cccc(S(=O)(=O)Nc2ccccc2Cl)c1	none
Cc1nc2ccccc2c(=O)n1/N=C/c1ccc(O)c(O)c1O	mABHD4 FP 44, rCAG RNA binder 44, HTRA1 inhibitor 49 | HTRA1 inh conf 56 | rCAG bind conf 51 | dCAG dye counter 19 | ABHD4 confirm inactive
CC1=CC(C)(C)Nc2ccc(Cc3ccc4c(c3)C(C)=CC(C)(C)N4)cc21	mABHD4 FP 31, HTRA1 inhibitor 51 | HTRA1 inh conf 37 | ABHD4 confirm 33
C/C(=N\Nc1ccc(S(=O)(=O)Nc2ccccc2)cc1[N+](=O)[O-])c1ccc(N2CCOCC2)cc1	none
CCOC(=O)Cc1csc(NS(=O)(=O)c2ccccc2)n1	none
O=C(Nc1ccc(Br)cc1)NC1CCCCCCC1	none
CC(=O)Nc1ccc(NC(=O)CSc2nccn2Cc2ccccc2)cc1	none
CCc1cc2c(nc1CC)CCCN2S(=O)(=O)c1ccc(OC)cc1	none (no result: HTRA1 inhibitor)
Nc1ccc(Nc2ccccc2)c(S(=O)(=O)O)c1	mABHD4 FP 63, PRMT1 FP inh 37, HTRA1 inhibitor 58 | HTRA1 inh conf inactive | PRMT1 inh conf inactive | ABHD4 confirm 44
Nc1cc2c(cc1O)CCCC2	mABHD4 FP 30, HTRA1 inhibitor 44 | HTRA1 inh conf inactive | ABHD4 confirm inactive
N#C/C(=C\c1ccc(O)c(O)c1)C(=O)N1CCc2ccccc21	mABHD4 FP 55, HTRA1 inhibitor 71 | HTRA1 inh conf 86 | ABHD4 confirm inactive
COc1cccc2c1C(=O)c1c(O)c3c(c(O)c1C2=O)C[C@](O)(C(C)=O)C[C@H]3O[C@@H]1C[C@@H](N)[C@@H](O)[C@@H](C)O1	mABHD4 FP 68, SIAE inh 57, PRMT1 FP inh active, HTRA1 inhibitor 68 | HTRA1 inh conf 72 | PRMT1 inh conf 149 | ABHD4 confirm 61
O=C(O)CCNc1ccc(NCCC(=O)O)c2c1C(=O)c1ccccc1C2=O	mABHD4 FP 56, PRMT1 FP inh 27, HTRA1 inhibitor 44 | HTRA1 inh conf 59 | ABHD4 confirm 65
NNC(=O)c1cc(O)c(O)c(O)c1	mABHD4 FP 36, HTRA1 inhibitor 79 | HTRA1 inh conf inactive | ABHD4 confirm inactive
Cc1c2ccccc2nc2c(F)c(NC(C)C)c(F)c(F)c12	mABHD4 FP 47, HTRA1 inhibitor 57 | HTRA1 inh conf inactive | ABHD4 confirm inactive
CCc1nc2ccc(C(=O)Nc3cc(-c4ccccc4)ccc3OC)cn2c1N(CC)CCN(C)C	none (no result: HTRA1 inhibitor)
CCCCCN1CCCCC(NC(=O)c2ccc(F)cc2)C1=O (stereo unspecified)	none (no result: HTRA1 inhibitor)
Clc1cccc(Cl)c1C1Nc2cccc3cccc(c23)N1	mABHD4 FP 72, PRMT1 FP inh 31, HTRA1 inhibitor 70 | HTRA1 inh conf inactive | ABHD4 confirm 48
Nc1cccc(Nc2ccccc2)c1	none
COc1ccc(OC)c(S(=O)(=O)NCC2CCN(C(=O)C(=O)c3cccs3)CC2)c1	none (no result: HTRA1 inhibitor)
CCCCCCCCCCCCCCCC[n+]1cccc(C(=O)N(CC)CC)c1	mABHD4 FP 43, HTRA1 inhibitor 58 | HTRA1 inh conf 65 | ABHD4 confirm 48
Cc1cccc(Cn2cc(CN3CC(N4CCN(CCOC(=O)c5cc6ccccc6o5)CC4)CS3(=O)=O)nn2)c1 (stereo unspecified)	none (no result: HTRA1 inhibitor)
COc1ccc([C@@H]2CC=C(C(=O)O)[C@H](c3ccc(F)cc3)N2S(=O)(=O)c2ccc(C)cc2)cc1OC	none
CCCCCCCCCCCCCCCC[n+]1ccc(C(N)=O)cc1	mABHD4 FP 41, HTRA1 inhibitor 73 | HTRA1 inh conf 76 | ABHD4 confirm 88
C/C=C/c1cccc(-c2nc(C(=O)N3CCN(C)CC3)cc3c2[C@@H](CCO)N(C(=O)NC(C)C)C3)c1	none (no result: HTRA1 inhibitor)
O=C(NCCOc1ccccc1)C1Nc2ccc(OC(F)(F)F)cc2C2C=CCC12 (stereo unspecified)	none
CCCOC(=O)c1c(N)sc2c1CCC2	none
COc1ccccc1N1C(=O)CC(Sc2nc(C)cc(C)n2)C1=O (stereo unspecified)	none
CC(=O)C1C(=O)c2c(cccc2[N+](=O)[O-])C1=Nc1ccc(S(N)(=O)=O)cc1 (stereo unspecified)	mABHD4 FP 38, rCAG RNA binder 38, HTRA1 inhibitor 39 | HTRA1 inh conf inactive | rCAG bind conf inactive | dCAG dye counter 13 | ABHD4 confirm 34
